Assay outcomes: PubChem, several laboratories
Shown are actives, neighbours in structure and some others; about 4.1% of the full set was active somewhere.
FLuc inh counter = firefly luciferase enzyme inhibitors, primary screen, artefact control for luciferase-based inhibitor screens, biochemical, luminescence, ATPLite; inhibition, % at 10 µM; 1.5% of 200,000 active; 10 min;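 active = inhibition above about 50% when tested at 10 µM, limit read from the data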
Target sequence (P08659 whole entry, looked up): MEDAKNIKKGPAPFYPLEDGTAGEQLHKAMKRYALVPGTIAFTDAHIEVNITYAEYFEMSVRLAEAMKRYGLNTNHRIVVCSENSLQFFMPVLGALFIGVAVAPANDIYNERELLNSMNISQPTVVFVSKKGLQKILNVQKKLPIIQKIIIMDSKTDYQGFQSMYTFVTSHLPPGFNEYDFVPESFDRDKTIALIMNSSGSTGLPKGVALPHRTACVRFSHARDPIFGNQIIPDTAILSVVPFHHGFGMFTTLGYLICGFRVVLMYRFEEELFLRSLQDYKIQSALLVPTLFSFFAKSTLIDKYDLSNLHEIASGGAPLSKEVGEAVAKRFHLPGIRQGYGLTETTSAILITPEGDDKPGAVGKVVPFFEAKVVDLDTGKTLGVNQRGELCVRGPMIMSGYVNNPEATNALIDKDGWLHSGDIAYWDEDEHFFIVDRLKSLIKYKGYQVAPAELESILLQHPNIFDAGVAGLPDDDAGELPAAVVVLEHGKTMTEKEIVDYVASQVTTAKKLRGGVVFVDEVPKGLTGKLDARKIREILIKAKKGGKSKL
NF-kB expr up = activators of NF-kB expression in neurons, primary screen, cell-based, HTS. human neuronal cells, NF-kB reporter expression; hits give high values. fold change at 12.5 µM. 1.6% of 190,000 active; in the data active = fold change above about 3.3
FLuc act counter = FLuc activators, initial screening, artefact control for FLuc-dependent activation tests, biochemical, ATPlite luminescence; ATPlite luciferase biochemical, 10 min; 0 = ATP-free wells, 1 = DMSO control; activation factor at 10 µM; 200,000 tested, under 10 active; AID 1027, 2008;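 active = luciferase activation factor, scaled between plate controls, of at least 2 with compound at 10 µM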
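Material: luciferase plus luciferin reagent, cell-free. Medium: PBS buffer for ATP. Also added: ATP substrate, dispensed from a 10.24 µM working solution in PBS. Doses: test compounds dosed from 2 mM stocks in 100% DMSO. Incubation: 10 min post-reagent at room temperature. Technique: light output (luminescence). Read-out basis: luminescence gain marking luciferase activators.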
APP 5'UTR act = activators of APP 5'UTR luciferase reporter, primary screen, SH-SY5Y cells; 1% of 190,000 active; activation, % at 2 µM; SH-SY5Y APP 5'UTR luciferase reporter, luminescence; zero percent = DMSO vehicle wells;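 active = activation above a set limit, based on mean plus 3 SD of controls, cut at about 140% in these data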
STAT1 act = STAT1 signaling activators, primary screen, cell-based, HTS, luciferase reporter. NIH 3T3 STAT1-luciferase reporter, IFN-gamma, luminescence; 100% = IFN-gamma alone, no compound. activation (% of control), % at 5.5 µM. 2.6% of 200,000 active. AID 932, 2007;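 active = activation above the screen-wide mean activation plus 3 SD, cut at about 130% in these data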;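 note: raw ratio to IFN-gamma control signal so 100% means no change and 0% no light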
Numbers without * were called inactive; . = no result given.

SMILES | FLuc inh counter | NF-kB expr up | FLuc act counter | APP 5'UTR act | STAT1 act
O=[N+]([O-])c1ccc(CSc2nc3ccccc3o2)cc1 | 24 | 5* | 0.8 | 177* | 132*
NS(=O)(=O)c1ccc2nc(NC(=O)c3ccncc3)sc2c1 | 64* | . | 0.4 | 34 | 102
CC(=O)Nc1ccc(/C=N/N2CCCCC2)cc1 | 22 | 2.1 | 0.8 | 28 | 135*
Cc1nn2cc(-c3ccc(Cl)cc3)nc2s1 | 35 | 8* | 0.6 | 158* | 118
COc1ccc(N2CCN(C(CNS(C)(=O)=O)c3ccco3)CC2)cc1 (stereo not drawn) | -1 | 1.1 | 1 | 26 | 98
Brc1cccc(-c2nc(-c3ccncc3)no2)c1 | 15 | 1.8 | 0.8 | 37 | 118
O=C(NCc1cccnc1)c1ccc([N+](=O)[O-])o1 | -4 | 5.3* | 1 | -7 | 103
Cc1ccc(C(=O)O/N=C(\N)c2ccc(Br)cc2)cc1C | 9 | 2 | 0.9 | -4 | 121
O=C(/C=C/c1ccccc1)N1CCCN(C(=O)/C=C/c2ccccc2)CC1 | 2 | 1.2 | 1 | 19 | 98
O=C(O/N=C1/CCCc2occc21)c1ccccc1 | 70* | 1.3 | 0.3 | -11 | 102
Cc1cc(NC(=O)c2noc3c2CCCCC3)no1 | 21 | 1.3 | 0.8 | 31 | 122
C/C(=N\NC(=O)C(=O)Nc1cccc(Cl)c1C)c1ccncc1 | -6 | 0.62 | 1.1 | -4 | 97
CCN(Cc1ccncc1)C(=O)CCc1nnc(CCC2CCCCC2)o1 | -3 | 1.7 | 1 | 12 | 108
O=C1/C(=C\c2ccc(Br)o2)Cc2ccccc21 | 19 | 1.6 | 0.8 | 26 | 109
Cc1nn(-c2ccccc2Cl)c(Cl)c1/C=N/Nc1nc2ccccc2s1 | 81* | 0.36 | 0.2 | -39 | 70
O=C(Nc1ccc(C(F)(F)F)cc1)c1ccccc1Br | -4 | 2.3 | 1 | 30 | 129*
Cc1ccccc1-n1ncc(C(C)NC(=O)c2ccco2)c1C (stereo not drawn) | -4 | 1.4 | 1 | 5 | 108
Cc1[nH]c2ccccc2c1/C=N\NC(=O)CNc1ccc2c(c1)OCO2 | 6 | 1.1 | 0.9 | 3 | 91
CC(C)CN(C)C(=O)CCc1nnc(Cc2cccc(C(F)(F)F)c2)o1 | -5 | 2.1 | 1 | 66 | 133*
CC(=O)c1cc(NC(=O)c2ccccc2)c(=O)oc1C | 1 | 6.1* | 1 | 9 | 96
Cc1c(Cc2ccc3c(c2)OCO3)sc(NC(=O)c2ccccc2)c1C(N)=O | -2 | 1.1 | 1 | -2 | 100
N/C(=N\OC(=O)COc1ccc(Br)cc1Cl)c1cccnc1 | 32 | 1.6 | 0.7 | 62 | 127
Cc1cc(C)nc(N/N=C/c2ccccc2)n1 | 2 | 1.5 | 1 | 9 | 108
O=c1c2ccccc2nc2c3ccccc3cnn12 | 17 | 1.7 | 0.8 | 35 | 134*
COC(=O)C/C=C/[C@@H](C)[C@@H](/C=N/OC[C@@H](C)[C@H](OCc1ccccc1)C(C)C)NS(=O)(=O)c1ccc(C)cc1 | -9 | 0.94 | 1.1 | -6 | 95
SMILES | FLuc inh counter | NF-kB expr up | FLuc act counter | APP 5'UTR act | STAT1 act
CCOc1ccc(NC(=O)c2cc(F)c(F)cc2Cl)cc1OCC | -8 | 1 | 1.1 | 7 | 100
O=C(Cc1ccc(Cl)cc1)Nc1ccc(N2CCN(C(=O)c3ccco3)CC2)cc1 | -3 | 0.83 | 1 | -6 | 98
CC(=O)c1ccc(Nc2cc(C)nc3ccccc23)cc1 | -6 | 1.2 | 1.1 | -42 | 110
CCOc1ccc(C(=O)Nc2cc(C)on2)cc1OCC | -4 | 1.3 | 1 | 6 | 97
COc1ccccc1/C=C/C(=O)OCC(=O)Nc1c(F)cccc1F | 64* | 1.1 | 0.4 | 1 | 97
Cc1ccc(NCCCCO)cc1C | -4 | 1.1 | 1 | -17 | 95
CNS(=O)(=O)c1cccc(C(=O)OCc2csc(-c3ccccc3)n2)c1 | 1 | 1.1 | 1 | 17 | 112
CCCCOC(=O)c1ccc(NC(=O)/C=C/c2cccs2)cc1 | 2 | 1.2 | 1 | 3 | 117
CCOc1ccc(-c2n[nH]c(C)c2Oc2ccc(OC)cc2)c(O)c1 | 0 | 1.4 | 1 | -19 | 100
COC(=O)c1cc(C(=O)c2ccc(C(C)(C)C)cc2)c[nH]1 | 7 | 2 | 0.9 | 37 | 120
CCC(=O)Nc1ccc2c(c1)nc1n2CCSC1 | -3 | 1.1 | 1 | -1 | 108
CCN(CC)C(=O)Oc1ccc2c(=O)c(-c3ccc(OC)cc3)c(C)oc2c1 | -7 | 0.9 | 1.1 | 5 | 107
CCOc1ccc(OCc2cccc(C(=O)O)c2)cc1 | 93* | 12* | 0.1 | . | .
CC(C)OC(=O)CC(=O)CSc1nc2c(cc1C#N)CCCCC2 | -3 | 4.3* | 1 | 58 | 115
Cc1nc2nc(-c3ccc(Cl)cc3)cn2nc1C | 41 | 3.3* | 0.6 | 85 | 94
COc1ccc(-c2nc(-c3ccccc3OC)no2)cc1OC | 18 | 1.2 | 0.8 | 31 | 132*
CCn1c(-c2ccccc2)csc1=Nc1ccc(S(=O)(=O)O)cc1 | 54* | 0.88 | 0.5 | 2 | 99
CCOC(=O)C1(Cc2cccc(OC)c2)CCCN(Cc2cc(C(C)C)n[nH]2)C1 (stereo not drawn) | -4 | 0.89 | 1 | -7 | 96
CCCn1c(-c2cccnc2Cl)nc2cc(Cl)c(Cl)cc21 | -1 | 1 | 1 | 19 | 103
CC(N=C1CC(C)(C)CC(=O)/C1=C(/O)CCCN1C(=O)c2ccccc2C1=O)C(=O)O (stereo not drawn) | 2 | 0.84 | 1 | 5 | 108
Oc1ccc(-c2cccc(-c3ccc(O)cc3)n2)cc1 | 4 | 1.5 | 1 | 27 | 113
O=S(=O)(NCCOCC(F)(F)F)c1ccc2oc3ccccc3c2c1 | 0 | 1.1 | 1 | 13 | 100
COc1ccc(C2=NN3C(C2)c2ccccc2OC3c2cccs2)cc1 (stereo not drawn) | -8 | 3.8* | 1.1 | 155* | 108
COc1cc(C=O)ccc1OCCCOc1ccccc1[N+](=O)[O-] | -2 | 2 | 1 | 1 | 130*
c1ccn2cc(CSC3=NCCS3)nc2c1 | 2 | 1.9 | 1 | 51 | 130*
COc1ccc(Cl)cc1C(=O)Nc1ccc2c(c1)OCO2 | 38 | 1.2 | 0.6 | 39 | 135*
O=C(C=C1SCCS1)/C=C/c1ccco1 | 70* | 5.9* | 0.3 | 158* | 114
Nc1nc(-c2ccc(C(=O)O)cc2)cs1 | -4 | 1.2 | 1 | 40 | 101
COC(=O)c1ccc(N/C(=N/S(=O)(=O)c2ccccc2)c2ccccc2)cc1 | -6 | 0.93 | 1.1 | 2 | 97
